In ChEMBL document CHEMBL4819122, “Novel 4-(piperazin-1-yl)quinolin-2(1H)-one bearing thiazoles with antiproliferative activity through VEGFR-2-TK inhibition” (Bioorg Med Chem, 2021):
The source made the active and inactive calls. No cut-off for these calls is given here.

Columns and labels:
M14 = test: Cytotoxicity against human M14 assessed as growth inhibition at 10 uM by NCI protocol relative to control; type: functional; details: read-out: GI
Outline: (§1)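 Run by NCI as a single-dose screen at 10 μM across the sixty-cell-line panel, which covers nine human tumour tissue types. The read-out is percent growth inhibition of treated cells relative to untreated cells.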

SW-620 = test: Cytotoxicity against human SW-620 assessed as growth inhibition at 10 uM by NCI protocol relative to control; type: functional; details: read-out: GI
Outline: (§2)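 Run by the NCI under its standard protocol: one dose of 10 μM against a sixty-line panel from nine human tumour tissues. Result given as percent growth inhibition of treated cells relative to untreated cells.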

MDA-MB-435 = test: Cytotoxicity against human MDA-MB-435 assessed as growth inhibition at 10 uM by NCI protocol relative to control; type: functional, cell-based; outline: as §1
UO-31 = test: Cytotoxicity against human UO31 assessed as growth inhibition at 10 uM by NCI protocol relative to control; type: functional; details: read-out: GI; outline: as §2
HCT-15 = test: Cytotoxicity against human HCT-15 assessed as growth inhibition at 10 uM by NCI protocol relative to control; type: functional; details: read-out: GI; outline: as §1
Malme-3M = test: Cytotoxicity against human MALME-3M assessed as growth inhibition at 10 uM by NCI protocol relative to control; type: functional; details: read-out: GI; outline: as §1
EKVX = test: Cytotoxicity against human EKVX assessed as growth inhibition at 10 uM by NCI protocol relative to control; type: functional; details: read-out: GI; outline: as §1
HCC 2998 = test: Cytotoxicity against human HCC-2998 assessed as growth inhibition at 10 uM by NCI protocol relative to control; type: functional; details: read-out: GI; outline: as §1
BT-549 = test: Cytotoxicity against human BT-549 assessed as growth inhibition at 10 uM by NCI protocol relative to control; type: functional; details: read-out: GI; outline: as §1
SK-OV-3 = test: Cytotoxicity against human SK-OV-3 assessed as growth inhibition at 10 uM by NCI protocol relative to control; type: functional; details: read-out: GI; outline: as §1
OVCAR-8 = test: Cytotoxicity against human OVCAR-8 assessed as growth inhibition at 10 uM by NCI protocol relative to control; type: functional; details: read-out: GI; outline: as §1
786-0 = test: Cytotoxicity against human 786-0 assessed as growth inhibition at 10 uM by NCI protocol relative to control; type: functional; details: read-out: GI; outline: as §1
T47D = test: Cytotoxicity against human T47D cells assessed as reduction in cell viability after 3 hrs by MTT assay
A498 = test: Cytotoxicity against human A498 assessed as growth inhibition at 10 uM by NCI protocol relative to control; type: functional; details: read-out: GI; outline: as §1
UACC-257 = test: Cytotoxicity against human UACC-257 assessed as growth inhibition at 10 uM by NCI protocol relative to control; type: functional; details: read-out: GI; outline: as §2
SF-268 = test: Cytotoxicity against human SF-268 assessed as growth inhibition at 10 uM by NCI protocol relative to control; type: functional; details: read-out: GI; outline: as §1
U-251 = test: Cytotoxicity against human U251 assessed as growth inhibition at 10 uM by NCI protocol relative to control; type: functional; details: read-out: GI; outline: as §2
K562 = test: Cytotoxicity against human K-562 assessed as growth inhibition at 10 uM by NCI protocol relative to control; type: functional; details: read-out: GI; outline: as §1
OVCAR-4 = test: Cytotoxicity against human OVCAR-4 assessed as growth inhibition at 10 uM by NCI protocol relative to control; type: functional; details: read-out: GI; outline: as §1
NCI-H226 = test: Cytotoxicity against human NCI-H226 assessed as growth inhibition at 10 uM by NCI protocol relative to control; type: functional; details: read-out: GI; outline: as §1
NCI-H522 = test: Cytotoxicity against human NCI-H522 assessed as growth inhibition at 10 uM by NCI protocol relative to control; type: functional; details: read-out: GI; outline: as §1
MDA-MB-468 = test: Cytotoxicity against human MDA-MB-468 assessed as growth inhibition at 10 uM by NCI protocol relative to control; type: functional; details: read-out: GI; outline: as §1
SK-MEL-2 = test: Cytotoxicity against human SK-MEL-2 assessed as growth inhibition at 10 uM by NCI protocol relative to control; type: functional; details: read-out: GI; outline: as §1
SF-295 = test: Cytotoxicity against human SF-295 assessed as growth inhibition at 10 uM by NCI protocol relative to control; type: functional; details: read-out: GI; outline: as §1
KM12 = test: Cytotoxicity against human KM12 assessed as growth inhibition at 10 uM by NCI protocol relative to control; type: functional; details: read-out: GI; outline: as §1
COLO 205 = test: Cytotoxicity against human COLO 205 assessed as growth inhibition at 10 uM by NCI protocol relative to control; type: functional; details: read-out: GI; outline: as §1
CAKI-1 = test: Cytotoxicity against human Caki1 assessed as growth inhibition at 10 uM by NCI protocol relative to control; type: functional; details: read-out: GI; outline: as §1
SNB-75 = test: Cytotoxicity against human SNB-75 assessed as growth inhibition at 10 uM by NCI protocol relative to control; type: functional; details: read-out: GI; outline: as §2
TK-10 = test: Cytotoxicity against human TK-10 assessed as growth inhibition at 10 uM by NCI protocol relative to control; type: functional; details: read-out: GI; outline: as §2
NCI-H460 = test: Cytotoxicity against human NCI-H460 assessed as growth inhibition at 10 uM by NCI protocol relative to control; type: functional; details: read-out: GI; outline: as §1
A549 = test: Cytotoxicity against human A549 assessed as growth inhibition at 10 uM by NCI protocol relative to control; type: functional; details: read-out: GI; outline: as §1
ACHN = test: Cytotoxicity against human ACHN assessed as growth inhibition at 10 uM by NCI protocol relative to control; type: functional; details: read-out: GI; outline: as §1
NCI/ADR-RES = test: Cytotoxicity against human NCl/ADR-RES assessed as growth inhibition at 10 uM by NCI protocol relative to control; type: functional; details: read-out: GI; outline: as §1
RXF 393 = test: Cytotoxicity against human RXF 393 assessed as growth inhibition at 10 uM by NCI protocol relative to control; type: functional; details: read-out: GI; outline: as §1
CCRF-CEM = test: Cytotoxicity against human CCRF-CEM assessed as growth inhibition at 10 uM by NCI protocol relative to control; type: functional; details: read-out: GI; outline: as §1
IGROV-1 = test: Cytotoxicity against human IGROVI assessed as growth inhibition at 10 uM by NCI protocol relative to control; type: functional; details: read-out: GI; outline: as §1
DU-145 = test: Cytotoxicity against human DU-145 assessed as growth inhibition at 10 uM by NCI protocol relative to control; type: functional; details: read-out: GI; outline: as §1
SN12C = test: Cytotoxicity against human SN12C assessed as growth inhibition at 10 uM by NCI protocol relative to control; type: functional; details: read-out: GI; outline: as §2
SF-539 = test: Cytotoxicity against human […] assessed as growth inhibition at 10 uM by NCI protocol relative to control; type: functional; details: read-out: GI; outline: as §1
NCI-H23 = test: Cytotoxicity against human NCI-H23 assessed as growth inhibition at 10 uM by NCI protocol relative to control; type: functional; details: read-out: GI; outline: as §1
SK-MEL-28 = test: Cytotoxicity against human SK-MEL-28 assessed as growth inhibition at 10 uM by NCI protocol relative to control; type: functional; details: read-out: GI; outline: as §1
HL-60 = test: Cytotoxicity against human HL60 assessed as growth inhibition at 10 uM by NCI protocol relative to control; type: functional; details: read-out: GI; outline: as §1

`Cc1ccc(-c2csc(NC(=O)CN3CCN(c4cc(=O)[nH]c5ccc(F)cc45)CC3)n2)cc1` was tested, and the inhibition of growth at 10 µM (M14) was 27.5%, the inhibition of growth at 10 µM (SW-620) was 37% and the “growth inhibition (GI)” value (MDA-MB-435) was “inactive”. The inhibition of growth at 10 µM (UO-31) was 35.4%, the inhibition of growth at 10 µM (HCT-15) was 37.1% and the inhibition of growth at 10 µM (Malme-3M) was 43.5%. The inhibition of growth at 10 µM (EKVX) was 42.1%, the inhibition of growth at 10 µM (HCC 2998) was 34.1% and the inhibition of growth at 10 µM (BT-549) was 21.5%. It also gave an inhibition of growth at 10 µM (SK-OV-3) of 11%, an inhibition of growth at 10 µM (OVCAR-8) of 23.2% and an inhibition of growth at 10 µM (786-0) of 25.6%. For the same compound, the IC50 (T47D) was 8.41 µM, the inhibition of growth at 10 µM (A498) was 56.6% and the inhibition of growth at 10 µM (UACC-257) was 37.5%. It also gave an inhibition of growth at 10 µM (SF-268) of 14.5%, an inhibition of growth at 10 µM (U-251) of 44.4% and an inhibition of growth at 10 µM (K562) of 42.4%. For the same compound, the inhibition of growth at 10 µM (OVCAR-4) was 30.6%, the inhibition of growth at 10 µM (NCI-H226) was 11.7% and the inhibition of growth at 10 µM (NCI-H522) was 22.3%. The inhibition of growth at 10 µM (MDA-MB-468) was 41.5%, the inhibition of growth at 10 µM (SK-MEL-2) was 10.2% and the inhibition of growth at 10 µM (SF-295) was 20.3%. The inhibition of growth at 10 µM (KM12) was 13.3%, the inhibition of growth at 10 µM (COLO 205) was 10.7% and the inhibition of growth at 10 µM (CAKI-1) was 52.6%. It also gave an inhibition of growth at 10 µM (SNB-75) of 32.6%, an inhibition of growth at 10 µM (TK-10) of 46.3% and an inhibition of growth at 10 µM (NCI-H460) of 21.4%. For the same compound, the inhibition of growth at 10 µM (A549) was 43.7%, the inhibition of growth at 10 µM (ACHN) was 44.1% and the inhibition of growth at 10 µM (NCI/ADR-RES) was 38.4%. For the same compound, the inhibition of growth at 10 µM (RXF 393) was 27%, the inhibition of growth at 10 µM (CCRF-CEM) was 47% and the inhibition of growth at 10 µM (IGROV-1) was 52.6%. For the same compound, the inhibition of growth at 10 µM (DU-145) was 47.4%, the inhibition of growth at 10 µM (SN12C) was 45.1% and the inhibition of growth at 10 µM (SF-539) was 32.7%. The inhibition of growth at 10 µM (NCI-H23) was 21.6%, the inhibition of growth at 10 µM (SK-MEL-28) was 17.8% and the inhibition of growth at 10 µM (HL-60) was 40.6%.
